Source: ChEMBL document CHEMBL2146480, “Discovery of Phenylaminopyridine Derivatives as Novel HIV-1 Non-nucleoside Reverse Transcriptase Inhibitors” (ACS Med Chem Lett, 2012)
Values after ≈ are worked out from the molar mass of the structure shown. Each block holds one compound with its values, some of them ahead of it.

Columns and labels:
[1] = system: Human immunodeficiency virus 1; experiment: Antiviral activity against wild type HIV1 LAI infected in human CEM174 cells assessed as inhibition of viral replication preincubated for 1 hr prior to viral infection measured after 5 days; assay type: functional, organism-based; conditions: Human immunodeficiency virus 1, LAI
[2] = Cytotoxicity against human CEM174 cells assessed as cell viability; assay type: cell-based
Summary of the method: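 Values are geometric means of two determinations, each within 25% of the mean.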

[3] = Solubility of the compound in distilled water at pH 7.4; assay type: physicochemical
[4] = Solubility of the compound in distilled water at pH 2.1; assay type: physicochemical
[5] = molecular target: Human immunodeficiency virus type 1 reverse transcriptase (Human immunodeficiency virus 1, UniProt Q72547); experiment: Inhibition of RNA-dependent DNA polymerase activity of wild type N-terminal His6x-tagged HIV 1 reverse transcriptase p66/p51 expressed in Escherichia coli (DE3) rosetta cells preincubated for 30 mins by SPA assay
[6] = molecular target: Human immunodeficiency virus type 1 reverse transcriptase (Human immunodeficiency virus 1, UniProt Q72547, K103N); experiment: Inhibition of RNA-dependent DNA polymerase activity of N-terminal His6x-tagged HIV 1 reverse transcriptase K103N mutant expressed in Escherichia coli (DE3) rosetta cells preincubated for 30 mins by SPA assay
[7] = system: Human immunodeficiency virus type 1 reverse transcriptase (Human immunodeficiency virus 1), Q72547 [UNDEFINED MUTATION]; experiment: Resistant ratio of IC50 for HIV 1 reverse transcriptase K103N mutant to IC50 for wild type HIV 1 reverse transcriptase
Summary of the method: (§1)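 Fold resistance is IC50 against the mutant RT divided by IC50 against wild-type RT. Both IC50s come from the RNA-dependent DNA polymerase inhibition assay, each taken as the geometric mean of two determinations.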

[8] = molecular target: Human immunodeficiency virus type 1 reverse transcriptase (Human immunodeficiency virus 1, UniProt Q72547, Y181C); experiment: Inhibition of RNA-dependent DNA polymerase activity of N-terminal His6x-tagged HIV 1 reverse transcriptase Y181C mutant expressed in Escherichia coli (DE3) rosetta cells preincubated for 30 mins by SPA assay
[9] = system: Human immunodeficiency virus 1; experiment: Resistant ratio of IC50 for HIV 1 reverse transcriptase Y181C mutant to IC50 for wild type HIV 1 reverse transcriptase; summary of the method: as §1
[10] = molecular target: Voltage-gated inwardly rectifying potassium channel KCNH2 (Homo sapiens, UniProt Q12809); experiment: Inhibition of recombinant human ERG channel IKr expressed in CHO cells by patch clamp assay
[11] = Volume of distribution in rat at 0.94 mg/kg, iv and 9.44 mg/kg, po; assay type: ADME, organism-based; conditions: in vivo
Summary of the method: (§2)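 Rats given a single iv dose of 0.94 mg/kg and a single oral dose of 9.44 mg/kg. Both iv and po formulations were 1.0 mg/mL in 20% HP-β-CD. Vd, oral AUC, F, clearance and t1/2 were derived from plasma exposure.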

[12] = AUC in rat 9.44 mg/kg, po; assay type: ADME, organism-based; parameters: dose 9.44 mg/kg, route oral; conditions: plasma; summary of the method: as §2
[13] = Oral bioavailability in rat at 9.44 mg/kg; assay type: ADME, organism-based; conditions: in vivo; summary of the method: as §2
[14] = Clearance in rat at 0.94 mg/kg, iv and 9.44 mg/kg, po; assay type: ADME, organism-based; conditions: in vivo; summary of the method: as §2
[15] = Half life in rat at 0.94 mg/kg, iv and 9.44 mg/kg, po; assay type: ADME, organism-based; conditions: in vivo; summary of the method: as §2
[16] = Induction of CYP3A4 mRNA expression in human Fa2N-4 cells up to 10 uM after 24 hrs; assay type: ADME, cell-based; conditions: fa2n-4, 24 h
[17] = Half life in rat at 1.19 mg/kg, iv and 10.9 mg/kg, po; assay type: ADME, organism-based; conditions: in vivo
Summary of the method: (§3)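 The iv and po formulation was 1.0 mg/mL in 40% PEG. Vd, AUCpo, F, clearance and t1/2 were derived.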

[18] = Volume of distribution in rat at 1.19 mg/kg, iv and 10.9 mg/kg, po; assay type: ADME, organism-based; conditions: in vivo; summary of the method: as §3
[19] = AUC in rat at 10.9 mg/kg, po; assay type: ADME, organism-based; parameters: dose 10.9 mg/kg, route oral; conditions: plasma; summary of the method: as §3
[20] = Oral bioavailability in rat at 10.9 mg/kg; assay type: ADME, organism-based; conditions: in vivo; summary of the method: as §3
[21] = Clearance in rat at 1.19 mg/kg, iv and 10.9 mg/kg, po; assay type: ADME, organism-based; conditions: in vivo; summary of the method: as §3
[22] = Solubility of the compound in distilled water; assay type: physicochemical
Summary of the method: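 Solubility was measured on the HCl salt in distilled water.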

[23] = Half life in rat at 1.10 mg/kg, iv and 10.7 mg/kg, po; assay type: ADME, organism-based; conditions: in vivo
Summary of the method: (§4)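 Both routes were formulated at 1.0 mg/mL in 50% PEG. Parameters reported are Vd, AUCpo, oral bioavailability, clearance and half-life.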

[24] = Volume of distribution in rat at 1.10 mg/kg, iv and 10.7 mg/kg, po; assay type: ADME, organism-based; conditions: in vivo, 1.1 mg/kg; summary of the method: as §4
[25] = AUC in rat at 10.7 mg/kg, po; assay type: ADME, organism-based; parameters: dose 10.7 mg/kg, route oral; conditions: plasma; summary of the method: as §4
[26] = Oral bioavailability in rat at 10.7 mg/kg; assay type: ADME, organism-based; conditions: in vivo; summary of the method: as §4
[27] = Clearance in rat at 1.10 mg/kg, iv and 10.7 mg/kg, po; assay type: ADME, organism-based; conditions: in vivo, 1.1 mg/kg; summary of the method: as §4

Voltage-gated inwardly rectifying potassium channel KCNH2, sequence (Q12809 whole entry): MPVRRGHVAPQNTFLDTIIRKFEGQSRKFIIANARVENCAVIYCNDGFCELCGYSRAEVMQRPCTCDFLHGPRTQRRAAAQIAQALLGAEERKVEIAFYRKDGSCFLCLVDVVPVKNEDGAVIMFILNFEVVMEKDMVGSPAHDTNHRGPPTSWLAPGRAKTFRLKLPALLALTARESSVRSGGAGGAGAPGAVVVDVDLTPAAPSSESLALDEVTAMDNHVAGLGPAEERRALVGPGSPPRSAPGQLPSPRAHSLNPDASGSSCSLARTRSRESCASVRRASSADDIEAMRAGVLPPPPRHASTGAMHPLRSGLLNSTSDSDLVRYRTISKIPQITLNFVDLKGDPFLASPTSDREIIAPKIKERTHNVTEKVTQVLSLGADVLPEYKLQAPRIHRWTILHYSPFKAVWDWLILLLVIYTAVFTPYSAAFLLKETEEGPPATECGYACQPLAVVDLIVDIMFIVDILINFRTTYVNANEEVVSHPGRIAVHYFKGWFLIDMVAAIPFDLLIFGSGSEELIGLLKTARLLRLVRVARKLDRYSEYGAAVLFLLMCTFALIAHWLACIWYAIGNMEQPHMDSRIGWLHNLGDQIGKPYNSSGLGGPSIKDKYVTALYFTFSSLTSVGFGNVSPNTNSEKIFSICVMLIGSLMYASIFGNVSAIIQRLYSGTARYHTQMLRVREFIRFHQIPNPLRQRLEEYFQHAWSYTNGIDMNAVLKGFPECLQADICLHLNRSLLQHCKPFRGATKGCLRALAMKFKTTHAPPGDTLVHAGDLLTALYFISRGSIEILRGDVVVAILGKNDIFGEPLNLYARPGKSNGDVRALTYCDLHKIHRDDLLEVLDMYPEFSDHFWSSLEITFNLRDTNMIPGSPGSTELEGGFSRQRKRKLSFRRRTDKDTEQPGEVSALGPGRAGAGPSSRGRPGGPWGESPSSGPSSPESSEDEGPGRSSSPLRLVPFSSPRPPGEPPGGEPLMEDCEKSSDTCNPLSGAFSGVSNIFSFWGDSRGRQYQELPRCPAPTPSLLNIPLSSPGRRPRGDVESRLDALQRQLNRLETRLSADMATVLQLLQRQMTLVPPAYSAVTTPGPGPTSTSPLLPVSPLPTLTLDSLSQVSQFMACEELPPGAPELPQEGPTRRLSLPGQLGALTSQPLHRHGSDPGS

SMILES: Cc1ccnc2c1NC(=O)c1cccnc1N2C1CC1 [NEVIRAPINE]
EC50 [1]: 150 nM
CC50 [2]: > 10000 nM

SMILES: N#Cc1cc(Cl)cc(Oc2cc(OCc3n[nH]c4nc(N)ccc34)ccc2Cl)c1
CC50 [2]: > 10000 nM

SMILES: Cc1ccc(-c2cnnc(NCc3cc(-c4ccccc4)[nH]n3)n2)cc1
EC50 [1]: > 10000 nM
CC50 [2]: > 10000 nM

SMILES: Cc1cc(C#N)ccc1-c1ccnc(NCc2cc(-c3ccccn3)[nH]n2)c1
EC50 [1]: 3.6 nM
CC50 [2]: > 10000 nM
solubility [3]: 0.71 µM (≈ 0.26 µg/mL)
solubility [4]: > 545 µM
IC50 [5]: 10 nM
IC50 [6]: 134 nM
Ratio IC50 [7]: 13
IC50 [8]: 84 nM
Ratio IC50 [9]: 8.4
IC50 [10]: 1100 nM

SMILES: Cc1cc(C#N)ccc1-c1ccnc(NCc2cc(-c3ccccc3)[nH]n2)c1
EC50 [1]: 0.8 nM
CC50 [2]: > 10000 nM

SMILES: Cc1cc(C#N)ccc1-c1ccnc(NCc2n[nH]c(-c3ccccn3)c2Cl)c1
EC50 [1]: 0.2 nM
CC50 [2]: > 10000 nM
solubility [3]: 1.1 µM (≈ 0.441 µg/mL)
solubility [4]: 132 µM (≈ 52.9 µg/mL)
IC50 [5]: 3 nM
IC50 [6]: 16 nM
IC50 [8]: 7.9 nM
Vd [11]: 1.1 L/kg
AUC [12]: 67 µM·h
bioavailability [13]: 127%
clearance [14]: 8.2 mL/min/kg
half-life [15]: 2 h
Activity [16]: Not Active

SMILES: Cc1cc(C#N)ccc1-c1ccnc(NCc2n[nH]c3ncccc23)c1
EC50 [1]: 1.1 nM
CC50 [2]: > 10000 nM
solubility [3]: 3.7 µM (≈ 1.26 µg/mL)
solubility [4]: > 881 µM
IC50 [5]: 1.2 nM
IC50 [6]: 10 nM
IC50 [8]: 5.6 nM

SMILES: Cc1cc(C#N)ccc1-c1ccnc(NCc2n[nH]c(-c3ccccc3)c2Cl)c1
EC50 [1]: 6.8 nM
CC50 [2]: > 10000 nM
solubility [3]: 2.1 µM (≈ 0.84 µg/mL)
solubility [4]: 45 µM (≈ 18 µg/mL)
IC50 [5]: 5.1 nM
IC50 [6]: 11 nM
IC50 [8]: 6.3 nM
half-life [17]: 3.1 h
Vd [18]: 2.08 L/kg
AUC [19]: 34 µM·h
bioavailability [20]: 71%
clearance [21]: 8.7 mL/min/kg

SMILES: Cc1cc(C#N)ccc1-c1ccnc(NCc2n[nH]c3nc(N)ccc23)c1.Cl
solubility [22]: > 4220 µM

SMILES: Cc1cc(C#N)ccc1-c1ccnc(NCc2cc(-c3ccccc3)[nH]n2)n1
EC50 [1]: 4.3 nM
CC50 [2]: > 10000 nM

SMILES: Cc1cc(C#N)ccc1-c1ccnc(NCc2n[nH]c3nc(F)ccc23)c1
EC50 [1]: 0.35 nM
CC50 [2]: > 10000 nM
solubility [3]: 1.8 µM (≈ 0.645 µg/mL)
IC50 [5]: 1.9 nM
IC50 [6]: 10 nM
IC50 [8]: 7.7 nM

SMILES: Cc1cc(C#N)ccc1-c1ccnc(NCc2n[nH]c(-c3ccccn3)c2Cl)c1.Cl
solubility [22]: 100 µM

SMILES: Cc1cccc(-c2cnnc(NCc3cc(-c4ccccc4)[nH]n3)n2)c1
EC50 [1]: 2300 nM
CC50 [2]: > 10000 nM

SMILES: Cc1cc(C#N)ccc1-c1ccnc(NCc2n[nH]c3nc(N)ccc23)c1
EC50 [1]: 1.9 nM
CC50 [2]: > 10000 nM
solubility [3]: 0.34 µM (≈ 0.121 µg/mL)
solubility [4]: > 884 µM
IC50 [5]: 5.9 nM
IC50 [6]: 36 nM
IC50 [8]: 16 nM
half-life [23]: 2.5 h
Vd [24]: 1.26 L/kg
AUC [25]: 20 µM·h
bioavailability [26]: 72%
clearance [27]: 14 mL/min/kg

More lines, main results first:

EC50 [1]: 124 nM
SMILES: Cc1ccccc1-c1cnnc(NCc2cc(-c3ccccc3)[nH]n2)n1
CC50 [2]: > 10000 nM

EC50 [1]: 1.7 nM
SMILES: Cc1cc(C#N)ccc1-c1cnnc(NCc2cc(-c3ccccc3)[nH]n2)n1
CC50 [2]: > 10000 nM

EC50 [1]: 3.2 nM
SMILES: Cc1cccc(C)c1-c1cnnc(NCc2cc(-c3ccccc3)[nH]n2)n1
CC50 [2]: > 10000 nM

EC50 [1]: 16 nM
SMILES: Cc1cc(C#N)ccc1-c1cncc(NCc2cc(-c3ccccc3)[nH]n2)c1
CC50 [2]: > 10000 nM

EC50 [1]: 1290 nM
SMILES: c1ccc(-c2cnnc(NCc3cc(-c4ccccc4)[nH]n3)n2)cc1
CC50 [2]: > 10000 nM

EC50 [1]: 1200 nM
SMILES: Cc1ccccc1-c1cncc(NCc2cc(-c3ccccc3)[nH]n2)c1
CC50 [2]: > 10000 nM

EC50 [1]: 2200 nM
SMILES: Cc1ccccc1-c1cccc(NCc2cc(-c3ccccc3)[nH]n2)c1
CC50 [2]: > 10000 nM

EC50 [1]: 265 nM
SMILES: c1ccc(-c2cc(CNc3nncc(-c4cccc5ccccc45)n3)n[nH]2)cc1
CC50 [2]: > 10000 nM

EC50 [1]: 366 nM
SMILES: Cc1ccccc1-c1ccnc(NCc2cc(-c3ccccc3)[nH]n2)n1
CC50 [2]: > 10000 nM

EC50 [1]: > 10000 nM
SMILES: Cc1ccccc1-c1cccc(NCc2cc(-c3ccccc3)[nH]n2)n1
CC50 [2]: > 10000 nM

EC50 [1]: 910 nM
SMILES: Cc1ccccc1-c1cncc(NCc2cc(-c3ccccc3)[nH]n2)n1
CC50 [2]: > 10000 nM

EC50 [1]: 149 nM
SMILES: Cc1ccccc1-c1ccnc(NCc2cc(-c3ccccc3)[nH]n2)c1
CC50 [2]: > 10000 nM
